# Reference: ChEMBL document CHEMBL3621182, “Adenosine analogs as inhibitors of tyrosyl-tRNA synthetase: Design, synthesis and antibacterial evaluation” (Bioorg Med Chem, 2015)
# Tests used:
# [1] = Inhibition of Staphylococcus aureus tyrosyl-tRNA synthetase expressed in Escherichia coli assessed as reduction in tRNA aminoacylation pre-incubated for 10 mins before addition of Escherichia coli MRE600 tRNA and L-tyrosine
# Procedure, shortened: (§1)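 Tritiated tyrosine aminoacylation at 37°C. Mix (final): 100 mM Tris/Cl pH 7.9, 50 mM KCl, 16 mM MgCl2, 5 mM ATP, 3 mM DTT, 4 mg/ml E. coli MRE600 tRNA, 10 µM L-tyrosine including 0.3 µM L-[ring-3,5-3H]tyrosine. TyrRS (0.2 nM) preincubated 10 min at room temperature with a range of inhibitor concentrations. TCA precipitation onto filters, scintillation counting. Linear rates, under 50% tRNA acylation; IC50 at half activity.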
# [2] = tested on: Escherichia coli; experiment: Antimicrobial activity against Escherichia coli ATCC 8739 by MTT assay; assay type: functional
# Procedure, shortened: (§2)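 Broth microdilution in LB medium with MTT read-out. Compound stock 1000 µg/ml in DMSO, diluted serially with sterile medium (50% v/v DMSO in PBS). Inoculum about 10^5 cfu/mL, incubated at 37°C. Then 3 mg/mL MTT in PBS added, 4-5 h at room temperature. Dye extracted with 10% SDS containing 5% isopropanol and HCl for 8-10 h. Absorbance at 570 nm gives MIC50.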
# [3] = tested on: Staphylococcus aureus; experiment: Antimicrobial activity against Staphylococcus aureus ATCC 6538 by MTT assay; assay type: functional; procedure, shortened: as §2
# [4] = tested on: Pseudomonas aeruginosa; experiment: Antimicrobial activity against Pseudomonas aeruginosa ATCC 9027 by MTT assay; assay type: functional; procedure, shortened: as §2
# [5] = Inhibition of Staphylococcus aureus tyrosyl-tRNA synthetase; procedure, shortened: as §1
SMILES,IC50 [1] [µM],MIC50 [2] [µg/mL],MIC50 [3] [µg/mL],MIC50 [4] [µg/mL],IC50 [5] [µM]
Nc1ncnc2c1ncn2[C@@H]1O[C@H](COC(=O)c2ccccc2)[C@@H](O)[C@H]1O,39,33.7,67.4,21.9,–
N[C@@H](Cc1ccc(O)cc1)C(=O)N[C@H](C(=O)O)[C@H]1[C@H](O)[C@]2(O)CO[C@@H]([C@@H]2O)N1O,–,–,–,–,< 0.001
CC(=O)OC[C@H]1O[C@@H](n2cnc3c(N)ncnc32)[C@H](O)[C@@H]1O,–,77.6,> 100,58.2,–
CCCCCC(=O)OC[C@H]1O[C@@H](n2cnc3c(N)ncnc32)[C@H](O)[C@@H]1O,77,> 100,> 100,> 100,–
CC1(C)O[C@@H]2[C@H](O1)[C@@H](COC(=O)Cc1cccc(Br)c1)O[C@H]2n1cnc2c(N)ncnc21,3.7,40.6,38.3,18.8,–
CC1(C)O[C@@H]2[C@H](O1)[C@@H](COC(=O)Cc1cccc(Cl)c1)O[C@H]2n1cnc2c(N)ncnc21,6.3,27.8,44.9,22,–
CC1(C)O[C@@H]2[C@H](O1)[C@@H](COC(=O)Cc1ccc(F)cc1)O[C@H]2n1cnc2c(N)ncnc21,7.1,76.2,> 100,24.8,–
CC1(C)O[C@@H]2[C@H](O1)[C@@H](COC(=O)Cc1ccc(Br)cc1)O[C@H]2n1cnc2c(N)ncnc21,5.6,> 100,> 100,21.2,–
CC1(C)O[C@@H]2[C@H](O1)[C@@H](COC(=O)Cc1ccc(Cl)cc1)O[C@H]2n1cnc2c(N)ncnc21,8.4,15.2,7.2,30.6,–
CC1(C)O[C@@H]2[C@H](O1)[C@@H](COC(=O)Cc1cccc(F)c1)O[C@H]2n1cnc2c(N)ncnc21,1.1,60.3,> 100,12.9,–
CC1(C)O[C@@H]2[C@H](O1)[C@@H](COC(=O)Cc1ccc(O)cc1)O[C@H]2n1cnc2c(N)ncnc21,19,44.6,> 100,17.4,–
CC1(C)O[C@@H]2[C@H](O1)[C@@H](COC(=O)Cc1ccccc1O)O[C@H]2n1cnc2c(N)ncnc21,55,37.2,> 100,23,–
CC1(C)O[C@@H]2[C@H](O1)[C@@H](COC(=O)Cc1cccc(O)c1)O[C@H]2n1cnc2c(N)ncnc21,9.6,18.9,> 100,25.9,–
Cc1ccc(CC(=O)OC[C@H]2O[C@@H](n3cnc4c(N)ncnc43)[C@@H]3OC(C)(C)O[C@@H]32)cc1,17,27,> 100,14.1,–
CC1(C)O[C@@H]2[C@H](O1)[C@@H](COC(=O)Cc1ccc(Cl)c(Cl)c1)O[C@H]2n1cnc2c(N)ncnc21,> 100,34,40.2,19.3,–
COc1ccc(CC(=O)OC[C@H]2O[C@@H](n3cnc4c(N)ncnc43)[C@@H]3OC(C)(C)O[C@@H]32)cc1OC,> 100,47.3,> 100,30.1,–
CC1(C)O[C@@H]2[C@H](O1)[C@@H](COC(=O)Cc1ccccc1Cl)O[C@H]2n1cnc2c(N)ncnc21,47,29,> 100,28,–
CC1(C)O[C@@H]2[C@H](O1)[C@@H](COC(=O)Cc1ccccc1F)O[C@H]2n1cnc2c(N)ncnc21,44,25.7,> 100,25.5,–
Nc1ncnc2c1ncn2[C@@H]1O[C@H](COC(=O)Cc2cccc(Br)c2)[C@@H](O)[C@H]1O,3.3,38.1,> 100,27.4,–
Nc1ncnc2c1ncn2[C@@H]1O[C@H](COC(=O)Cc2cccc(Cl)c2)[C@@H](O)[C@H]1O,6,20.2,49.2,35.1,–
Nc1ncnc2c1ncn2[C@@H]1O[C@H](COC(=O)Cc2ccc(F)cc2)[C@@H](O)[C@H]1O,7.7,> 100,> 100,26.1,–

SMILES,IC50 [1] [µM],MIC50 [2] [µg/mL],MIC50 [3] [µg/mL],MIC50 [4] [µg/mL],IC50 [5] [µM]
Nc1ncnc2c1ncn2[C@@H]1O[C@H](COC(=O)Cc2ccc(Br)cc2)[C@@H](O)[C@H]1O,5.2,88.9,42.2,19.3,–
Nc1ncnc2c1ncn2[C@@H]1O[C@H](COC(=O)Cc2ccc(Cl)cc2)[C@@H](O)[C@H]1O,8.1,7.7,13.8,19.9,–
Nc1ncnc2c1ncn2[C@@H]1O[C@H](COC(=O)Cc2cccc(F)c2)[C@@H](O)[C@H]1O,0.8,1.3,9.2,0.08,–
Nc1ncnc2c1ncn2[C@@H]1O[C@H](COC(=O)Cc2ccc(O)cc2)[C@@H](O)[C@H]1O,23,9.8,44.3,25.9,–
Nc1ncnc2c1ncn2[C@@H]1O[C@H](COC(=O)Cc2ccccc2O)[C@@H](O)[C@H]1O,44,15.9,37.8,26,–
Nc1ncnc2c1ncn2[C@@H]1O[C@H](COC(=O)Cc2cccc(O)c2)[C@@H](O)[C@H]1O,9.3,37,> 100,27.3,–
Cc1ccc(CC(=O)OC[C@H]2O[C@@H](n3cnc4c(N)ncnc43)[C@H](O)[C@@H]2O)cc1,15,16.4,47.4,11.8,–
Nc1ncnc2c1ncn2[C@@H]1O[C@H](COC(=O)Cc2ccc(Cl)c(Cl)c2)[C@@H](O)[C@H]1O,97,19.4,48.5,21.4,–
COc1ccc(CC(=O)OC[C@H]2O[C@@H](n3cnc4c(N)ncnc43)[C@H](O)[C@@H]2O)cc1OC,> 100,16.5,> 100,10.2,–
Nc1ncnc2c1ncn2[C@@H]1O[C@H](COC(=O)Cc2ccccc2Cl)[C@@H](O)[C@H]1O,47,7.4,> 100,26.7,–
Nc1ncnc2c1ncn2[C@@H]1O[C@H](COC(=O)Cc2ccccc2F)[C@@H](O)[C@H]1O,40,23.6,51.4,35.8,–
CCCC(=O)OC[C@H]1O[C@@H](n2cnc3c(N)ncnc32)[C@H](O)[C@@H]1O,65,> 100,> 100,87.3,–
CCCCCCCC(=O)OC[C@H]1O[C@@H](n2cnc3c(N)ncnc32)[C@H](O)[C@@H]1O,93,> 100,> 100,> 100,–
CCCCCCCCCC(=O)OC[C@H]1O[C@@H](n2cnc3c(N)ncnc32)[C@H](O)[C@@H]1O,> 100,> 100,> 100,> 100,–
Nc1ncnc2c1ncn2[C@@H]1O[C@H](COC(=O)c2ccc(Cl)cc2)[C@@H](O)[C@H]1O,43,28.1,> 100,19.3,–
Nc1ncnc2c1ncn2[C@@H]1O[C@H](COC(=O)c2cccc(Cl)c2)[C@@H](O)[C@H]1O,28,11.3,9.4,8.7,–
Nc1ncnc2c1ncn2[C@@H]1O[C@H](COC(=O)c2cccc(F)c2)[C@@H](O)[C@H]1O,11,5.3,20.4,3.5,–
Nc1ncnc2c1ncn2[C@@H]1O[C@H](COC(=O)c2ccc(F)cc2)[C@@H](O)[C@H]1O,51,24.8,> 100,11.2,–
Nc1ncnc2c1ncn2[C@@H]1O[C@H](COC(=O)c2ccc(Br)cc2)[C@@H](O)[C@H]1O,62,10.1,> 100,22.7,–
O=C(O)c1cn(C2CC2)c2cc(N3CCNCC3)c(F)cc2c1=O [CIPROFLOXACIN],–,0.67,–,0.1,–
CC1(C)S[C@@H]2[C@H](NC(=O)Cc3ccccc3)C(=O)N2[C@H]1C(=O)O [PENICILLIN G SODIUM],–,–,0.54,–,–
